HKDC1 inhibitor = inhibitors of human hexokinase HKDC1; Q2TB90; recombinant HKDC1, G6PDH/diaphorase resazurin coupled fluorescence; inhibition, % at 20 µM; 340,000 compounds, 0.16% hits; AID 493160;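 active = inhibition above about 35% when tested at 20 µM, limit read from the data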;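 note: plate controls were DMSO wells with enzyme for no effect and DMSO wells lacking enzyme for full effect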
Target sequence (Q2TB90 whole entry, looked up): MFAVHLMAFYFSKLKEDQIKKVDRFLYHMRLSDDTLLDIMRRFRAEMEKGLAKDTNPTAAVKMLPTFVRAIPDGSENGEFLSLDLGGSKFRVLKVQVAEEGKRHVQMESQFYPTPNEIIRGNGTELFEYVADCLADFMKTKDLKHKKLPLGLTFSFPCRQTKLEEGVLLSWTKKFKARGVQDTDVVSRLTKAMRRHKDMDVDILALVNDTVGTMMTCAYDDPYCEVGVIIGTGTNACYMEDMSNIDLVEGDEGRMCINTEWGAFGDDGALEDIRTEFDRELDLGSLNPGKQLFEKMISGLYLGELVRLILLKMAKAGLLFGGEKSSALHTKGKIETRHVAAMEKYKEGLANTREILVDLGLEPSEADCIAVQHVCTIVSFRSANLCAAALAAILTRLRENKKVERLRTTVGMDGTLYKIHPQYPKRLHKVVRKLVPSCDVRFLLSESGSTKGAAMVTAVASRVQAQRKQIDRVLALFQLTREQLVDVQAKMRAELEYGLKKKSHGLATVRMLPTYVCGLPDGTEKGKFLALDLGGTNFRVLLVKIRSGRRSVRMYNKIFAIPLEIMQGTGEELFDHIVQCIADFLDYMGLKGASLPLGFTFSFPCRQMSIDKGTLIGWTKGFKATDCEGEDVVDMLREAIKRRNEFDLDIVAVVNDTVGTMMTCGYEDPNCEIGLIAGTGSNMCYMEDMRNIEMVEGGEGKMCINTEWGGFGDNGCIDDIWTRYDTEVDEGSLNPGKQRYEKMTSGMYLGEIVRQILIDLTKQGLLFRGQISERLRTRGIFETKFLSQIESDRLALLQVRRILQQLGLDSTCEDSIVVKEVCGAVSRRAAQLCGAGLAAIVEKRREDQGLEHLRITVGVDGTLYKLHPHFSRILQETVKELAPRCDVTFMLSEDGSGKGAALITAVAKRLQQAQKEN
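Assay system: recombinant HKDC1 hexokinase; detection: coupled resazurin fluorescence, excitation 525 nm, emission 613 nm; benchmarks: DMSO-plus-enzyme-mix negative control, buffer-substituted positive control; compound dosing: single 20 µM dose; schedule: 90 min at room temperature in dark; also added: glucose plus 1 mM ATP as hexokinase substrates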
G6PDH CS = counter-screen for G6PDH assay hits: L. mesenteroides G6PDH inhibition; Purified L. mesenteroides G6PDH, diaphorase/resazurin coupled fluorescence, 45 min; inhibition, % at 5 µM; 200,000 compounds, 0.12% hits; in the data active = inhibition above about 50%
Diaph inh CS = counter-screen for diaphorase-based assays: diaphorase inhibitors and chemical oxidizers; 190,000 compounds, 0.69% hits; inhibition, % at 20 µM; AID 1217; diaphorase resazurin-to-resorufin fluorescence, NADH, 16 min; bacterial (C. kluyveri) enzyme, not human;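 active = primary screen inhibition at 20 µM above a set limit, cut at about 50% in these data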;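 note: plate controls were DMSO with full reaction for no effect and wells lacking NADH for full effect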
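System: Diaphorase enzyme from Clostridium kluyveri | Amount: Enzyme working solution with 0.14 U/mL diaphorase | Benchmarks: No-NADH positive control and DMSO neutral control | Signal: Fluorescence of resorufin formed from resazurin, Ex 544/Em 590 nm | Schedule: 16-min room-temperature incubation before reading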
PfGluPho inh = PfG6PD (Plasmodium falciparum) enzyme inhibition; PfGluPho enzyme, NADPH resazurin-diaphorase fluorescence; inhibition, % at 20 µM; 350,000 compounds, 0.78% hits;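 active = inhibition reaching at least a set limit at 20 µM in the primary screen, cut at about 59% in these data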;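 note: 0% = DMSO wells with substrate and 100% = DMSO wells lacking glucose-6-phosphate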
Diaph act CS = counter-screen for diaphorase-based assays: diaphorase activators and chemical reducers; Diaphorase/resazurin coupled assay, resorufin fluorescence, 16 min; hits give high values; 1 = vehicle wells, 0 = NADH-free wells; activation factor at 20 µM; 190,000 compounds, 0.005% hits;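 active = diaphorase activity raised at least twofold by the compound at 20 µM; inactive = activation factor below 2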
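Test system: Clostridium kluyveri diaphorase, purified enzyme. Buffer or medium: 50 mM HEPES pH 7.4 buffer plus MgCl2 and Tween 20. Also added: 0.114 mM NADH and 0.1 mM resazurin, final amounts. Dosing: compound 20 µM once, DMSO 1%. Schedule: 16 min enzyme reaction, ambient temperature. Detection: fluorescence of resorufin, 544 nm excitation, 590 nm emission.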
PfG6PD confirm = confirmation of Plasmodium falciparum G6PD inhibitors. shares compounds with PfGluPho inh. recombinant PfGluPho, NADPH-diaphorase-resazurin fluorescence. inhibition, % at 20 µM. 2,400 compounds, 34% hits;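 active = inhibition of at least 50% at 20 µM in any single replicate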;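 note: 0% = DMSO with substrate and 100% = DMSO lacking glucose-6-phosphate substrate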
Diaphorase 10uM = counter-screen for P. falciparum G6PD inhibitors: diaphorase inhibitors, oxidizers. diaphorase-coupled resazurin reduction, fluorescence, NADPH 10 uM. AID 504862. shares compounds with PfGluPho inh. inhibition, % at 20 µM. 820 compounds, 39% hits;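 active = average inhibition reaching 50% or more with the compound at 20 µM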;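 note: resorufin red fluorescence formed as diaphorase reduces resazurin using NADPH; 0% = DMSO with enzyme and 100% = DMSO without enzyme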
Diaph ctr 30uM = inhibits diaphorase or oxidizes, flagging false PfG6PD hits; 820 compounds, 29% hits; inhibition, % at 20 µM; Diaphorase/resazurin coupled assay, resorufin fluorescence, 30 uM NADPH; shares compounds with PfGluPho inh; AID 504863;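 active = inhibition averaging 50% or more, tested at 20 µM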;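 note: 0% = DMSO with enzyme and 100% = DMSO wells lacking diaphorase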
* marks the source's active call; other numbers are inactive results; nt = not tested or not shown. Shown are actives, neighbours in structure and some others; about 1.2% of the full set was active somewhere.

SMILES | HKDC1 inhibitor | G6PDH CS | Diaph inh CS | PfGluPho inh | Diaph act CS | PfG6PD confirm | others
Cc1ccc(N2C(N)=C(C#N)C(c3cccs3)C3=C2CC(C)(C)CC3=O)cc1 (configuration not stated) | 1 | 19 | 17 | 10 | 0.8 | nt
C#CC(C)OCC1CNC(=S)O1 (configuration not stated) | nt | nt | nt | 21 | nt | nt
Cc1cc(=O)oc2cc(OCC(=O)N3CCCC3)ccc12 | -6 | nt | nt | 1 | nt | nt
S=C(Nc1ccc(Cl)cc1Cl)Nn1cnnc1 | 4 | 17 | 14 | 47 | 0.9 | -24
Cc1ccc(/C=C/C(=O)NCCc2ccccc2)o1 | -1 | nt | nt | 75* | nt | 15
CCCCCC(=O)NNC(=O)c1c(O)c2ccccc2n(CC)c1=O | -6 | 7 | -5 | -16 | 1 | nt
CC(C)Oc1ccccc1C1CC(=O)Nc2cc3c(cc21)OCO3 (configuration not stated) | 15 | 2 | 23 | 80* | 0.8 | 40
COc1ccccc1N1CCN(/N=C/c2ccc(O)c(O)c2)CC1 | 10 | 38 | 70* | 59* | 0.3 | 46
CCN1CCc2c(C#N)c(N3CCCCC3)nc(NCc3ccccc3)c2C1 | 9 | -39 | 20 | 14 | 0.8 | nt
[O-]/[N+](=C\c1ccco1)c1ccc(Cl)cc1 | -1 | nt | nt | 89* | nt | 62* | Diaphorase 10uM=38;Diaph ctr 30uM=13
Cc1cc(C)n2nc(C(=O)OCC(=O)Nc3ccc(C)c(S(=O)(=O)N4CCOCC4)c3)nc2n1 | -9 | nt | nt | -9 | nt | nt
N#CC1=C2SCN(c3ccc(F)cc3)CN2C(=O)CC1c1cccc(F)c1 (configuration not stated) | 17 | 42 | 48 | 69* | 0.5 | 25
C[C@H](CO)N1C[C@H](C)[C@@H](CN(C)C(=O)c2ccncc2)OCc2cnnn2CCCC1=O | nt | nt | nt | 8 | nt | nt
Nc1nc(Sc2ccc([N+](=O)[O-])c3nonc23)c2[nH]cnc2n1 | 24 | nt | nt | 122* | nt | 109* | Diaphorase 10uM=97*;Diaph ctr 30uM=85*
O=[N+]([O-])c1ccc2nc(-c3ccc(Cl)cc3)[nH]c2c1 | -1 | 2 | 0 | 107* | 1 | 46
[O-][N+](=Cc1ccccc1)c1ccc(Cl)cc1 | 1 | nt | nt | 87* | nt | 92* | Diaphorase 10uM=62*;Diaph ctr 30uM=30
NS(=O)(=O)c1ccc(Nc2nc(-c3ccc(O)cc3)cs2)cc1 | -2 | 13 | 14 | 70* | 0.9 | 11
O=C1C=C(/C=C/C2C=CC=CC2)C[C@@H](c2ccc(Cl)cc2)C1 (some centres not stated) | 1 | nt | nt | 10 | nt | nt
O=C(CN1CCN(CC(=O)Nc2cccc(F)c2)CC1)Nc1ccc(-c2ccccc2)cc1 | -6 | nt | nt | 4 | nt | nt
CCc1cccc(C)c1NC(=O)c1ccc2c(c1)CCN2S(C)(=O)=O | -3 | nt | nt | -17 | nt | nt
O=C(CSc1nc2ccccc2o1)N/N=C/c1ccco1 | -5 | nt | nt | 24 | nt | nt
Cc1ccc(CSC2=NCCN2S(=O)(=O)c2ccccc2)cc1 | 7 | 7 | 20 | 21 | 0.8 | nt
CCOc1ccc(NC(=O)Cn2ncc3ccccc32)cc1 | -4 | nt | nt | -6 | nt | nt
COc1ccc(C)cc1NC(=O)COC(=O)c1c(-c2ccccc2)noc1C | nt | nt | nt | 11 | nt | nt
Cc1ccc(Nc2n[nH]c(=S)s2)c(C)c1 | nt | nt | nt | 71* | nt | 14
SMILES | HKDC1 inhibitor | G6PDH CS | Diaph inh CS | PfGluPho inh | Diaph act CS | PfG6PD confirm | others
CN1C/C(=C/c2ccncc2)C(=O)/C(=C/c2ccncc2)C1 | 3 | nt | nt | -5 | nt | nt
COc1cc(OC)c(C2CC(=O)N3CN(c4ccc(C)cc4)CSC3=C2C#N)cc1OC (configuration not stated) | 16 | 44 | 46 | 89* | 0.5 | 40
CCOC(=O)c1c(CSc2ccccc2)n(C)c2cc(Br)c(OCC(O)CNC(CO)(CO)CO)cc12 (configuration not stated) | 9 | -2 | 0 | 61* | 1 | 11
Cc1c(N=C2C=C(Br)C(=O)C(Br)=C2)c(=O)n(-c2ccccc2)n1C | 21 | 7 | 69* | 98* | 0.3 | 103* | Diaphorase 10uM=38;Diaph ctr 30uM=11
Cc1c(Cc2ccccc2)c(=O)oc2cc(O)ccc12 | 1 | nt | nt | -14 | nt | nt
CCOC(=O)c1[nH]cc(-c2ccccc2)c1N1CCOCC1 | -8 | 8 | 13 | 73* | 0.9 | 25
NC(CSC(c1ccccc1)(c1ccccc1)c1ccc2c(c1)OCO2)C(=O)O (configuration not stated) | nt | nt | nt | -15 | nt | nt
Cc1cccc(N(CC(=O)N/N=C/c2cc([N+](=O)[O-])ccc2Cl)S(C)(=O)=O)c1C | -1 | 4 | 19 | 123* | 0.8 | 82* | Diaphorase 10uM=79*;Diaph ctr 30uM=71*
N#Cc1ccc(CN2CCN(C(=O)C3CC(=O)N(c4ccc5c(c4)OCCO5)C3)CC2)cc1 (configuration not stated) | nt | nt | nt | 10 | nt | nt
COc1ccc(C(=O)Nc2cc(C)c(NC(=O)c3ccccn3)cn2)cc1 | -2 | nt | nt | 67* | nt | 19
CNc1ccc(Br)cc(C(=O)/C=C/c2ccc(OC)cc2)c1=O | 12 | 27 | 45 | 46 | 0.5 | nt
COc1ccc2occ(C(=O)c3ccccc3)c2c1 | -2 | 7 | -7 | -1 | 1.1 | nt
CCOC(=O)C1Nc2ccc(C(=O)O)cc2C2C=CCC12 (configuration not stated) | 19 | nt | nt | 62* | nt | 21
CCCn1c(=N)n(CC(=O)c2ccc([N+](=O)[O-])cc2)c2ccccc21 | 3 | -6 | 4 | 73* | 1 | -22
Clc1ccc2nc(-c3ccc(Br)s3)cn2c1 | -5 | -32 | 23 | 80* | 0.8 | 51* | Diaphorase 10uM=38;Diaph ctr 30uM=42
CC(C)(C)OC(=O)N[C@@H](C(=O)OC(C)(C)C)c1ccc2ccccc2c1 | 0 | nt | nt | 25 | nt | nt
CCOC(=O)N1CCN(c2cc(NCCO)c([N+](=O)[O-])c3nonc23)CC1 | 0 | 6 | 49 | 15 | 0.5 | nt
CCN(CC)C(=O)C1=C(C)N(CCCN2CCCC2=O)C(=O)C(CC(=O)NC2CCCCC2)C1 (configuration not stated) | nt | nt | nt | -8 | nt | nt
CCCN1C(=O)c2cccc3c(N4CCCCC4)ccc(c23)C1=O | -3 | -16 | 26 | 6 | 0.7 | nt
Cc1ccc(Nc2cc(C)c3c(O)cccc3n2)cc1C | 14 | nt | nt | 125* | nt | 36
Cc1ccc(-n2c(N)c(C(N)=O)sc2=S)cc1 | -8 | 6 | 0 | 69* | 1 | 31
Nc1nc2ccccc2n1/N=C/c1ccc(Br)cc1 | 0 | -7 | 3 | 66* | 1 | -4
CCn1c(SCC(=O)Nc2ccc(OC)c(OC)c2)nnc1-c1cnccn1 | 8 | nt | nt | 16 | nt | nt
CC(C)/C=C/C(=O)N1CCC(N2CCC(C(=O)NCC3CCCO3)CC2)CC1 (configuration not stated) | nt | nt | nt | 7 | nt | nt

High-throughput results as filed in PubChem BioAssay.
